# Experimental data from ChEMBL document CHEMBL4028914, “Structure-Based Design of 6-Chloro-4-aminoquinazoline-2-carboxamide Derivatives as Potent and Selective p21-Activated Kinase 4 (PAK4) Inhibitors” (J Med Chem, 2018).
# Activity calls are given as the source filed them. The rule behind the calls is not given here.
# Target: Serine/threonine-protein kinase PAK 5 (Homo sapiens, UniProt Q9P286)
# Experiment: Inhibition of full length recombinant human His-tagged PAK5 […] expressed in Baculovirus expression system by Z'-Lyte assay
# Serine/threonine-protein kinase PAK 5, sequence (Q9P286 whole entry): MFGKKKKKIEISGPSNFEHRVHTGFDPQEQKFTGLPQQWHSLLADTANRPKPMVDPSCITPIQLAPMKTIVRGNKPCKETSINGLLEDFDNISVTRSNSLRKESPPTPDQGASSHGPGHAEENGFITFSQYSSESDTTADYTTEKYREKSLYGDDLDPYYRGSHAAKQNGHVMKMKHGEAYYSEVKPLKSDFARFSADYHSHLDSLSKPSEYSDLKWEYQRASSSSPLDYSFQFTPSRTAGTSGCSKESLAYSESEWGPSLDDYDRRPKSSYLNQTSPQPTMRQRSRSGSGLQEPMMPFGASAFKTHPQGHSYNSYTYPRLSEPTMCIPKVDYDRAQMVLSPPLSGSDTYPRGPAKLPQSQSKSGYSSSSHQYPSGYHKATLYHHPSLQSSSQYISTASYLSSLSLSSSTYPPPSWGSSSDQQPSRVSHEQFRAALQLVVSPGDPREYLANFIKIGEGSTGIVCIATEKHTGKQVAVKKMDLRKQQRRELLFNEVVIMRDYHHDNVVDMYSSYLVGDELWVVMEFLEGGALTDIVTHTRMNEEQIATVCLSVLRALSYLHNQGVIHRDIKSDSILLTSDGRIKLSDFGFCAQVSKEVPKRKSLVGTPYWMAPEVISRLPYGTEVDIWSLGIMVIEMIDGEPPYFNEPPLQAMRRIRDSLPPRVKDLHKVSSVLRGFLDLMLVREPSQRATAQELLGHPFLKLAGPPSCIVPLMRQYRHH
row,IC50 [nM],SMILES
1,15,C[C@@H]1CN(C(=O)c2nc(Nc3cc(C4CC4)[nH]n3)c3cc(Cl)ccc3n2)CCN1 [listing 1 of 2 here]

# Test system: NCI-H460
# Experiment: Antiinvasive activity against human NCI-H460 cells at 0.5 to 10 uM after 24 hrs by transwell assay
# Type: functional, cell-based
row,SMILES,Activity
1,C[C@@H]1CN(C(=O)c2nc(Nc3cc(C4CC4)[nH]n3)c3cc(Cl)ccc3n2)CCN1 [listing 2 of 2 here],inactive

# Target: T1, Serine/threonine-protein kinase PAK 4 (Homo sapiens, UniProt O96013)
# Experiment: Inhibition of GST-tagged human PAK4 (295 to 591 residues) expressed in Baculovirus expression system at 0.1 uM by Z'-Lyte assay relative to control
# Target sequence in this assay (O96013 whole entry, looked up, the tested form may be a part): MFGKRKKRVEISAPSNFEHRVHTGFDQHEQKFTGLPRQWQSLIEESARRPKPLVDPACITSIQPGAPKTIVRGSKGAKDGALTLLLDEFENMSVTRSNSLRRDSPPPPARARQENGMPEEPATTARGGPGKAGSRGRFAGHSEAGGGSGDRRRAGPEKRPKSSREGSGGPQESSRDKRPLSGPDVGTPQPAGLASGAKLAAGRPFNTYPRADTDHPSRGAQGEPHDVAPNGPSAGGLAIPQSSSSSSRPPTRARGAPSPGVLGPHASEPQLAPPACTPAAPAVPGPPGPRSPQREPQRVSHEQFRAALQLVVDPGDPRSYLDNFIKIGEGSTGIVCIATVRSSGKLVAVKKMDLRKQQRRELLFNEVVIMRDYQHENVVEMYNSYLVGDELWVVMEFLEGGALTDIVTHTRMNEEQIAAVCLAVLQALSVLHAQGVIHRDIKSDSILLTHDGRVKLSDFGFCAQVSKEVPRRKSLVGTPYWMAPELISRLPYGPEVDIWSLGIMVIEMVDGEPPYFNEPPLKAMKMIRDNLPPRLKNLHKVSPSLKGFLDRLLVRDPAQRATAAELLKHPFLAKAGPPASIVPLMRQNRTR
row,inhibition [%],SMILES
1,> 80,C[C@@H]1CN(C(=O)c2nc(Nc3cc(C4CC4)[nH]n3)c3cc(Cl)ccc3n2)CCN1 [listing 2 of 2 here]

# Target: T1, Serine/threonine-protein kinase PAK 4
# Experiment: Inhibition of human PAK4 in human A549 cells assessed as decrease in MMP2 expression up to 10 uM by Western blotting method
# Type: cell-based
# Target sequence in this assay (O96013 whole entry, looked up, the tested form may be a part): as above
row,inhibition,SMILES
1,Active,C[C@@H]1CN(C(=O)c2nc(Nc3cc(C4CC4)[nH]n3)c3cc(Cl)ccc3n2)CCN1 [listing 2 of 2 here]

# Target: T1, Serine/threonine-protein kinase PAK 4
# Experiment: Inhibition of human PAK4 in human A549 cells assessed as decrease in phosphorylation of GEF-H1 at Ser810 residue up to 10 uM by Western blotting method
# Type: cell-based
# Target sequence in this assay (O96013 whole entry, looked up, the tested form may be a part): as above
row,inhibition,SMILES
1,Active,C[C@@H]1CN(C(=O)c2nc(Nc3cc(C4CC4)[nH]n3)c3cc(Cl)ccc3n2)CCN1 [listing 2 of 2 here]

# Target: Serine/threonine-protein kinase PAK 1 (Homo sapiens, UniProt Q13153)
# Experiment: Inhibition of human PAK1 kinase domain using coumarin and fluorescein-labeled ser/thr19 peptide as substrate preincubated for 15 mins followed by ATP addition measured after 60 mins by Z'-Lyte assay
# How it was run: (§1)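 FRET-based Z′-Lyte kinase assay run per the kit instructions. Ki values are the average of at least two duplicate experiments; SEM < ±20%.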
# Serine/threonine-protein kinase PAK 1, sequence (Q13153 whole entry, the tested form may be a part): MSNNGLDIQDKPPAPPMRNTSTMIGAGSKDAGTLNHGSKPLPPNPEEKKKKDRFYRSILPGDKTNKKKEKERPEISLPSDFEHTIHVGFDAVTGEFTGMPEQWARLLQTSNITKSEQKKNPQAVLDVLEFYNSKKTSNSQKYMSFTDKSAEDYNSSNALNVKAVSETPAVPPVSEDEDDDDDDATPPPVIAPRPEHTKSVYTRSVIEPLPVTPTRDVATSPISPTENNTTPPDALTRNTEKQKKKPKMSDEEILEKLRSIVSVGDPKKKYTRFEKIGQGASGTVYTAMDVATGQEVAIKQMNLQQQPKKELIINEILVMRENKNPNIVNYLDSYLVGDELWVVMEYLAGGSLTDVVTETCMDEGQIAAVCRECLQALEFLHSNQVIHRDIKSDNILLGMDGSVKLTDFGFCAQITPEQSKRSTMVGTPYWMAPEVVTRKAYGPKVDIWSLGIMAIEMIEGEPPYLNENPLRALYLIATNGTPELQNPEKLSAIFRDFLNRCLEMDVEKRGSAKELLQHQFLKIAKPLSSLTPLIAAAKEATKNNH
row,Ki [nM],SMILES
1,2750,O=C(c1nc(Nc2cc(C3CC3)[nH]n2)c2cc(Cl)ccc2n1)N1CCNCC1
2,3110,C[C@@H]1CN(C(=O)c2nc(Nc3cc(C4CC4)[nH]n3)c3cc(Cl)ccc3n2)CCN1 [listing 1 of 2 here]
3,503,C[C@@H]1CN(C(=O)c2nc(Nc3cc(C4CC4)[nH]n3)c3cc(F)ccc3n2)CCN1
4,690,C[C@H]1CN(C(=O)c2nc(Nc3cc(C4CC4)[nH]n3)c3cc(Cl)ccc3n2)CCN1

# Second part, the compound before the results:
row,SMILES,Ki [nM]
1,Cc1cc(Nc2nc(C(=O)N3CCNCC3)nc3ccc(Cl)cc23)n[nH]1,> 10000
2,C[C@H]1CNCCN1C(=O)c1nc(Nc2cc(C3CC3)[nH]n2)c2cc(Cl)ccc2n1,383
3,Cc1cc(Nc2nc(C(=O)N3CCN[C@@H](C)C3)nc3ccc(Cl)cc23)n[nH]1,> 4520
4,C[C@@H]1CN(C(=O)c2nc(Nc3cc(C4CC4)[nH]n3)c3ccccc3n2)CCN1,1070
5,C[C@@H]1CNCCN1C(=O)c1nc(Nc2cc(C3CC3)[nH]n2)c2cc(Cl)ccc2n1,2080

# Test system: A549
# Experiment: Antimigratory activity against human A549 cells at 0.5 to 10 uM after 24 hrs by transwell assay
# Type: functional, cell-based
row,SMILES,Activity
1,C[C@@H]1CN(C(=O)c2nc(Nc3cc(C4CC4)[nH]n3)c3cc(Cl)ccc3n2)CCN1 [listing 2 of 2 here],Active

# Target: T1, Serine/threonine-protein kinase PAK 4
# Experiment: Inhibition of human PAK4 in human A549 cells assessed as decrease in phosphorylation levels of LIMK1 by Western blotting method
# Type: cell-based
# Target sequence in this assay (O96013 whole entry, looked up, the tested form may be a part): as the sequence (O96013 whole entry, looked up, the tested form may be a part) above
row,inhibition,SMILES
1,Dose-dependent effect,C[C@@H]1CN(C(=O)c2nc(Nc3cc(C4CC4)[nH]n3)c3cc(Cl)ccc3n2)CCN1 [listing 2 of 2 here]

# Test system: HEK293
# Experiment: Antimigratory activity against human HEK293 cells at 0.5 to 10 uM after 24 hrs by transwell assay
# Type: functional, cell-based
row,SMILES,Activity
1,C[C@@H]1CN(C(=O)c2nc(Nc3cc(C4CC4)[nH]n3)c3cc(Cl)ccc3n2)CCN1 [listing 2 of 2 here],inactive

# Test system: A549
# Experiment: Antimigratory activity against human A549 cells at 0.5 to 10 uM after 48 hrs by wound healing assay
# Type: functional, cell-based
row,SMILES,Activity
1,C[C@@H]1CN(C(=O)c2nc(Nc3cc(C4CC4)[nH]n3)c3cc(Cl)ccc3n2)CCN1 [listing 2 of 2 here],Active

# Test system: NCI-H460
# Experiment: Antimigratory activity against human NCI-H460 cells at 0.5 to 10 uM after 24 hrs by transwell assay
# Type: functional, cell-based
row,SMILES,Activity
1,C[C@@H]1CN(C(=O)c2nc(Nc3cc(C4CC4)[nH]n3)c3cc(Cl)ccc3n2)CCN1 [listing 2 of 2 here],inactive

# Test system: A549
# Experiment: Antiproliferative activity against human A549 cells up to 72 hrs by MTT assay
# Type: functional, cell-based
row,SMILES,Activity
1,C[C@@H]1CN(C(=O)c2nc(Nc3cc(C4CC4)[nH]n3)c3cc(Cl)ccc3n2)CCN1 [listing 2 of 2 here],Active

# Target: T1, Serine/threonine-protein kinase PAK 4
# Experiment: Inhibition of human PAK4 kinase domain using coumarin and fluorescein-labeled ser/thr20 peptide as substrate preincubated for 15 mins followed by ATP addition measured after 60 mins by Z'-Lyte assay
# Target sequence in this assay (O96013 whole entry, the tested form may be a part): as the sequence (O96013 whole entry, looked up, the tested form may be a part) above
row,Ki [nM],SMILES
1,16,O=C(c1nc(Nc2cc(C3CC3)[nH]n2)c2cc(Cl)ccc2n1)N1CCNCC1
2,16,C[C@@H]1CN(C(=O)c2nc(Nc3cc(C4CC4)[nH]n3)c3cc(F)ccc3n2)CCN1
3,28,C[C@H]1CN(C(=O)c2nc(Nc3cc(C4CC4)[nH]n3)c3cc(Cl)ccc3n2)CCN1

# The remaining lines, values behind:
row,SMILES,Ki [nM]
1,Cc1cc(Nc2nc(C(=O)N3CCNCC3)nc3ccc(Cl)cc23)n[nH]1,45
2,C[C@H]1CNCCN1C(=O)c1nc(Nc2cc(C3CC3)[nH]n2)c2cc(Cl)ccc2n1,26
3,Cc1cc(Nc2nc(C(=O)N3CCN[C@@H](C)C3)nc3ccc(Cl)cc23)n[nH]1,306
4,C[C@@H]1CN(C(=O)c2nc(Nc3cc(C4CC4)[nH]n3)c3ccccc3n2)CCN1,17
5,C[C@@H]1CNCCN1C(=O)c1nc(Nc2cc(C3CC3)[nH]n2)c2cc(Cl)ccc2n1,17

# Target: T1, Serine/threonine-protein kinase PAK 4
# Experiment: Inhibition of human PAK4 in human A549 cells assessed as decrease in phosphorylation levels of PAK4 at Ser474 residue by Western blot method
# Type: cell-based
# Target sequence in this assay (O96013 whole entry, looked up, the tested form may be a part): as above
row,inhibition,SMILES
1,Dose-dependent effect,C[C@@H]1CN(C(=O)c2nc(Nc3cc(C4CC4)[nH]n3)c3cc(Cl)ccc3n2)CCN1 [listing 2 of 2 here]

# Target: T1, Serine/threonine-protein kinase PAK 4
# Experiment: Inhibition of human PAK4 in human A549 cells assessed as decrease in phosphorylation levels of cofilin by Western blotting method
# Type: cell-based
# Target sequence in this assay (O96013 whole entry, looked up, the tested form may be a part): as above
row,inhibition,SMILES
1,Dose-dependent effect,C[C@@H]1CN(C(=O)c2nc(Nc3cc(C4CC4)[nH]n3)c3cc(Cl)ccc3n2)CCN1 [listing 2 of 2 here]

# Test system: A549
# Experiment: Antiinvasive activity against human A549 cells at 0.5 to 10 uM after 24 hrs by transwell assay
# Type: functional, cell-based
row,SMILES,Activity
1,C[C@@H]1CN(C(=O)c2nc(Nc3cc(C4CC4)[nH]n3)c3cc(Cl)ccc3n2)CCN1 [listing 2 of 2 here],Active

# Target: T1, Serine/threonine-protein kinase PAK 4
# Experiment: Inhibition of GST-tagged human PAK4 (295 to 591 residues) expressed in Baculovirus expression system by Z'-Lyte assay
# How it was run: as §1
# Target sequence in this assay (O96013 whole entry, the tested form may be a part): as the sequence (O96013 whole entry, looked up, the tested form may be a part) above
row,IC50 [nM],SMILES
1,11.1,C[C@@H]1CN(C(=O)c2nc(Nc3cc(C4CC4)[nH]n3)c3cc(Cl)ccc3n2)CCN1 [listing 1 of 2 here]

# Species: Homo sapiens
# Experiment: Selectivity index, ratio of Ki for human PAK1 to Ki for human PAK4
# How it was run: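 Ratio of PAK1 Ki to PAK4 Ki, both taken from the FRET-based Z′-Lyte assay.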
row,Ratio Ki,SMILES
1,172,O=C(c1nc(Nc2cc(C3CC3)[nH]n2)c2cc(Cl)ccc2n1)N1CCNCC1
2,31,C[C@@H]1CN(C(=O)c2nc(Nc3cc(C4CC4)[nH]n3)c3cc(F)ccc3n2)CCN1
3,25,C[C@H]1CN(C(=O)c2nc(Nc3cc(C4CC4)[nH]n3)c3cc(Cl)ccc3n2)CCN1
4,346,C[C@@H]1CN(C(=O)c2nc(Nc3cc(C4CC4)[nH]n3)c3cc(Cl)ccc3n2)CCN1 [listing 2 of 2 here]

# The next lines start with the compound.
row,SMILES,Ratio Ki
1,Cc1cc(Nc2nc(C(=O)N3CCNCC3)nc3ccc(Cl)cc23)n[nH]1,> 222
2,C[C@H]1CNCCN1C(=O)c1nc(Nc2cc(C3CC3)[nH]n2)c2cc(Cl)ccc2n1,15
3,Cc1cc(Nc2nc(C(=O)N3CCN[C@@H](C)C3)nc3ccc(Cl)cc23)n[nH]1,> 15
4,C[C@@H]1CN(C(=O)c2nc(Nc3cc(C4CC4)[nH]n3)c3ccccc3n2)CCN1,63
5,C[C@@H]1CNCCN1C(=O)c1nc(Nc2cc(C3CC3)[nH]n2)c2cc(Cl)ccc2n1,122

# Target: T1, Serine/threonine-protein kinase PAK 4
# Experiment: Binding affinity to biotin-labeled human truncated PAK4 kinase domain by surface plasmon resonance assay
# How it was run: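 Binding to the truncated PAK4 was measured by SPR with multiconcentration kinetic analysis. Kd was taken from a 1:1 binding model fit.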
# Target sequence in this assay (O96013 whole entry, the tested form may be a part): as the sequence (O96013 whole entry, looked up, the tested form may be a part) above
row,Kd [nM],SMILES
1,66,Cc1cc(Nc2nc(C(=O)N3CCNCC3)nc3ccc(Cl)cc23)n[nH]1
2,16,O=C(c1nc(Nc2cc(C3CC3)[nH]n2)c2cc(Cl)ccc2n1)N1CCNCC1

# Test system: HEK293
# Experiment: Antiinvasive activity against human HEK293 cells at 0.5 to 10 uM after 24 hrs by transwell assay
# Type: functional, cell-based
row,SMILES,Activity
1,C[C@@H]1CN(C(=O)c2nc(Nc3cc(C4CC4)[nH]n3)c3cc(Cl)ccc3n2)CCN1 [listing 2 of 2 here],inactive
